The source of these data is ChEMBL document CHEMBL4266005, “Discovery of a Biologically Active Bromodomain Inhibitor by Target-Directed Dynamic Combinatorial Chemistry” (ACS Med Chem Lett, 2018).

pIC50, pKd: −log10 of the molar value. Activity calls are given as the source filed them. The rule behind the calls is not given here.

Data set [1] has as its system Trypanosoma cruzi. Description: Binding affinity to recombinant Trypanosoma cruzi His/haemaglutinin-tagged BDF3 expressed in Escherichia coli BL21 assessed as compound amplification factor at 75 uM by LC-MS based dynamic combinatorial chemistry analysis. In outline:
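A dynamic acylhydrazone library was built from six aldehydes and four acylhydrazides (75 μM each) in 100 mM ammonium acetate, pH 6.5, with 3.75 mM aniline. It reached constant composition by about 10 h and was run with or without 100 μM recombinant TcBDF3. Amplification factor is the LC–MS peak area with template divided by the area without template.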

Data set [2] has as its system Trypanosoma cruzi. Description: Antitrypanosomal activity against Trypanosoma cruzi Dm28c trypomastigotes infected in African green monkey Vero cells after 24 hrs by CPRG/Nonidet reagent based beta-galactosidase reporter gene assay. The class given is functional, organism-based. In outline: (§1)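 β-Galactosidase-expressing parasites were exposed to 0–200 μM of compound. Growth inhibition was read from β-galactosidase activity, and IC50 was obtained by nonlinear regression of activity against concentration.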
(In general: In a reporter assay the amount or activity of a reporter protein is the signal.)

The test system of data set [3] is Trypanosoma cruzi. Description: Antitrypanosomal activity against Trypanosoma cruzi Dm28c amastigotes infected in African green monkey Vero cells after 48 hrs by CPRG/Nonidet reagent based beta-galactosidase reporter gene assay. The class given is functional, organism-based. The essentials:
as §1

The test system of data set [4] is Vero. Description: Cytotoxicity against African green monkey Vero cells after 72 hrs by MTT assay. The class given is cell-based. To be noted: Chlorocebus sabaeus. In general terms: Formazan colour is commonly taken as a measure of viable cells.
Data set [5] deals with Trypanosoma cruzi. Description: Antitrypanosomal activity against Trypanosoma cruzi Dm28c epimastigotes infected in African green monkey Vero cells after 72 hrs by CPRG/Nonidet reagent based beta-galactosidase reporter gene assay. The class given is functional, organism-based. The essentials: as §1
The subject of data set [6] is Trypanosoma cruzi. Description: (§2) Binding affinity to recombinant Trypanosoma cruzi His/haemaglutinin-tagged BDF3 expressed in Escherichia coli BL21 by fluorescence spectra analysis. The essentials: (§3)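 Intrinsic tryptophan (W117) fluorescence spectra were recorded for 10 μM recombinant TcBDF3 in 100 mM ammonium acetate, pH 6.5, alone and with increasing ligand; building blocks were tested at 100 μM. Quenching was analyzed by Stern–Volmer, modified Stern–Volmer and double-logarithmic plots, and Kd came from the double-logarithmic plot.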

Data set [7] has as its system Trypanosoma cruzi. Description: Binding affinity to recombinant Trypanosoma cruzi His/haemaglutinin-tagged BDF3 expressed in Escherichia coli BL21 assessed as change in melting temperature by SYPRO orange based thermal shift assay.
The test system of data set [8] is Trypanosoma cruzi. Description: Antitrypanosomal activity against Trypanosoma cruzi Dm28c […] infected in African green monkey Vero cells at 25 uM after 48 hrs by CPRG/Nonidet reagent based beta-galactosidase reporter gene assay. The class given is functional, organism-based.
Data set [9] concerns Trypanosoma cruzi. Description: Binding affinity to recombinant Trypanosoma cruzi His/haemaglutinin-tagged BDF3 Y123A/L130A double mutant expressed in Escherichia coli BL21 assessed as change in melting temperature at 10 uM by SYPRO orange based thermal shift assay.
Data set [10] can be described thus: Selectivity index, ratio of IC50 for African green monkey Vero cells to IC50 for Trypanosoma cruzi Dm28c amastigotes infected in African green monkey Vero cells. The class given is toxicity. To be noted: read-out: Ratio IC50. In outline:
(§4)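 Selectivity index is the Vero cell toxicity IC50 divided by the IC50 against the relevant extracellular or intracellular parasite form.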

A short description of data set [11]: Selectivity index, ratio of IC50 for African green monkey Vero cells to IC50 for Trypanosoma cruzi Dm28c trypomastigotes infected in African green monkey Vero cells. The class given is toxicity. To be noted: read-out: Ratio IC50. In outline: as §4
Data set [12] relates to Trypanosoma cruzi. Description: Binding affinity to recombinant Trypanosoma cruzi His/haemaglutinin-tagged BDF3 Y123A/L130A double mutant expressed in Escherichia coli BL21 by LC-MS based dynamic combinatorial chemistry analysis. In outline: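 Dynamic library of six aldehydes and four acylhydrazides (75 μM each) in 100 mM ammonium acetate, pH 6.5, with 3.75 mM aniline, equilibrated about 10 h, with and without 100 μM recombinant protein. Read-out: LC–MS peak areas. Amplification factor = peak area in templated library ÷ peak area in untemplated library.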

Data set [13] in a line: as §2. In outline:
as §3

Data set [14] deals with Trypanosoma cruzi. Description: Binding affinity to recombinant Trypanosoma cruzi His/haemaglutinin-tagged BDF3 Y123A/L130A double mutant expressed in Escherichia coli BL21 by fluorescence spectra analysis. The essentials: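 Intrinsic tryptophan fluorescence of 10 μM recombinant protein in 100 mM ammonium acetate, pH 6.5, measured with and without the hydrazone dynamic library. Maximum emission was normalized and compared.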

A short description of data set [15]: Selectivity index, ratio of IC50 for African green monkey Vero cells to IC50 for Trypanosoma cruzi Dm28c epimastigotes infected in African green monkey Vero cells. The class given is toxicity. Conditions: read-out: Ratio IC50. The essentials: as §4
Data set [16] relates to Trypanosoma cruzi. Description: Binding affinity to recombinant Trypanosoma cruzi His/haemaglutinin-tagged BDF3 expressed in Escherichia coli BL21 assessed as change in melting temperature at 10 uM by SYPRO orange based thermal shift assay.
Data set [17] relates to Trypanosoma cruzi. Description: Binding affinity to recombinant Trypanosoma cruzi His/haemaglutinin-tagged BDF3 expressed in Escherichia coli BL21 at 100 uM by fluorescence spectra analysis. In outline: as §3

Take `O=C(O)c1ccc(/C=N/NC(=O)c2ccncc2)cc1`: in data set [1], the fold change (FC) is below 1. Still for that read-out and setting: the result for `O=C(O)c1ccc(/C=N/NC(=O)c2ccccc2)cc1` reads below 1; that for `O=C(N/N=C/[C@H](O)[C@H](O)[C@H](O)[C@@H](O)CO)c1ccccc1`, 1.5 to 2. `O=C(N/N=C/c1ccc(CO)o1)c1ccncc1`: the fold change (FC) in data set [1] was below 1. Turning to `COc1cc(/C=N/NC(=O)c2ccccc2)cc(OC)c1OC`, the fold change (FC) in [1] is below 1.

Consider `O=C(N/N=C/CCC/C=N/NC(=O)c1ccco1)c1ccncc1`, for which the fold change (FC) in data set [1] was below 1.

As to `O=C(N/N=C/CCC/C=N/NC(=O)c1ccncc1)c1ccncc1`, the fold change (FC) in data set [1] was below 1. For `O=C(N/N=C/CCC/C=N/NC(=O)c1ccco1)c1ccccc1`, the fold change (FC) in data set [1] was below 1. As to `O=C(N/N=C/CCC/C=N/NC(=O)c1cccs1)c1cccs1`, in data set [1], the fold change (FC) lay in the range of 1.5 to 2. With `COc1cc(/C=N/NC(=O)c2ccncc2)ccc1O`, the fold change (FC) in data set [1] was below 1. Same read-out and setting: the result for `O=C(N/N=C/CCC/C=N/NC(=O)c1cccs1)c1ccco1` reads below 1. The term pIC50 denotes −log10 of the IC50, conventionally taken in molar units. On to `O=C(Cn1ccnc1[N+](=O)[O-])NCc1ccccc1` [BENZNIDAZOLE], for which the pIC50 was 4.57 in [2], 5.41 in data set [3], 4.52 in [4] and 4.74 in [5]. `O=C(N/N=C/c1ccc(CO)o1)c1cccs1`: the fold change (FC) in [1] is below 1. For `O=C(N/N=C/CCC/C=N/NC(=O)c1ccncc1)c1ccccc1`, the fold change (FC) in data set [1] was below 1. Still for that read-out and setting: then `COc1cc(/C=N/NC(=O)c2ccco2)ccc1O`, with 1.5 to 2; and `COc1cc(/C=N/NC(=O)c2ccco2)cc(OC)c1OC`, with below 1. Turning to `O=C(N/N=C/CCC/C=N/NC(=O)c1cccs1)c1ccccc1`, the fold change (FC) in data set [1] is below 1. For the compound `COc1cc(/C=N/NC(=O)c2cccs2)cc(OC)c1OC`, the result in [6], in data set [7] and in data set [8] was Active. Further, the fold change (FC) in data set [1] was 1.2. For the compound `O=C(N/N=C/[C@H](O)[C@H](O)[C@H](O)[C@@H](O)CO)c1cccs1`, the fold change (FC) in [1] was below 1. As for `O=C(N/N=C/CCC/C=N/NC(=O)c1ccco1)c1ccco1`, the fold change (FC) in [1] is below 1. Usually ΔTm stands for the shift of the melting midpoint relative to a reference. A word on the pKd: it is the Kd on a negative log10 scale, so that one unit is a factor of ten. For the compound `COc1cc(/C=N/NC(=O)c2cccs2)ccc1O`, the ΔTm in data set [9] worked out at 0.4 °C; in [16], 3.43 °C. In addition, the negative-log IC50 (pIC50) in data set [2] was 4.75; in data set [3], 4.88; in data set [4], below 3.70; in [5], 4.64. The values for the selectivity ratio in data set [10], in [11] and in data set [15] were above 15, above 11 and above 9, respectively. For the same compound, the outcome in data set [12] and in data set [14] was inactive. In data set [13], the pKd is 5.77. In [1], the fold change (FC) is 2.4. In the case of `COc1cc(/C=N/NC(=O)c2ccccc2)ccc1O`, the fold change (FC) in [1] was in the range of 1.5 to 2.

As for `O=C(N/N=C/CCC/C=N/NC(=O)c1cccs1)c1ccncc1`, in [1], the fold change (FC) was below 1. For `COc1cc(/C=N/NC(=O)c2ccncc2)cc(OC)c1OC`, the fold change (FC) in data set [1] was below 1.

For the compound `O=C(N/N=C/[C@H](O)[C@H](O)[C@H](O)[C@@H](O)CO)c1ccncc1`, the fold change (FC) in data set [1] lay within 1.5 to 2. Regarding `CC1CS(=O)(=O)CCN1/N=C/c1ccc([N+](=O)[O-])o1` (stereo not drawn) [NIFURTIMOX], the pIC50 was 5.15 in [2], 5.52 in data set [3], 3.94 in data set [4] and 5.10 in data set [5]. Also, the selectivity ratio in [10] worked out at 38; in data set [11], 16; in data set [15] it was 14.

For the compound `COc1cc(C=O)ccc1O`, the outcome in [17] was inactive.

On to `O=C(N/N=C/c1ccc(CO)o1)c1ccco1`, for which, in data set [1], the fold change (FC) is below 1.

Regarding `NNC(=O)c1cccs1`, the outcome in [17] was inactive.

For the compound `O=C(O)c1ccc(/C=N/NC(=O)c2cccs2)cc1`, the fold change (FC) in data set [1] was below 1. With `O=C(N/N=C/c1ccc(CO)o1)c1ccccc1`, the fold change (FC) in data set [1] is below 1.

On to `O=C(N/N=C/[C@H](O)[C@H](O)[C@H](O)[C@@H](O)CO)c1ccco1`, for which, in data set [1], the fold change (FC) was below 1. `O=C(N/N=C/CCC/C=N/NC(=O)c1ccccc1)c1ccccc1`: the fold change (FC) in data set [1] is below 1.

As to `O=C(O)c1ccc(/C=N/NC(=O)c2ccco2)cc1`, in data set [1], the fold change (FC) was below 1.
